Experiments:
Cholinesterase = Cholinesterase (Equus caballus, UniProt P81908); test: Inhibition of equine serum BChE using butyrylthiocholine iodide as substrate preincubated for 15 mins followed by substrate addition by Ellman's method; format: single protein
Summary of the method: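 Ellman method run at pH 8.0 in 0.1 M sodium phosphate buffer. Compounds come from 10 mM DMSO stocks diluted in buffer. Enzyme solution is 0.05 U/ml and DTNB stock is 10 mM. These are held 15 min at 25°C, then 7.5 mM butyrylthiocholine iodide stock is added. Percent inhibition comes from hydrolysis rate with versus without inhibitor.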

Acetylcholinesterase = Acetylcholinesterase (Electrophorus electricus, UniProt O42275); test: Inhibition of electric eel AChE using acetylthiocholine iodide as substrate preincubated for 15 mins followed by substrate addition by Ellman's method
Acetylcholinesterase, sequence (O42275 whole entry): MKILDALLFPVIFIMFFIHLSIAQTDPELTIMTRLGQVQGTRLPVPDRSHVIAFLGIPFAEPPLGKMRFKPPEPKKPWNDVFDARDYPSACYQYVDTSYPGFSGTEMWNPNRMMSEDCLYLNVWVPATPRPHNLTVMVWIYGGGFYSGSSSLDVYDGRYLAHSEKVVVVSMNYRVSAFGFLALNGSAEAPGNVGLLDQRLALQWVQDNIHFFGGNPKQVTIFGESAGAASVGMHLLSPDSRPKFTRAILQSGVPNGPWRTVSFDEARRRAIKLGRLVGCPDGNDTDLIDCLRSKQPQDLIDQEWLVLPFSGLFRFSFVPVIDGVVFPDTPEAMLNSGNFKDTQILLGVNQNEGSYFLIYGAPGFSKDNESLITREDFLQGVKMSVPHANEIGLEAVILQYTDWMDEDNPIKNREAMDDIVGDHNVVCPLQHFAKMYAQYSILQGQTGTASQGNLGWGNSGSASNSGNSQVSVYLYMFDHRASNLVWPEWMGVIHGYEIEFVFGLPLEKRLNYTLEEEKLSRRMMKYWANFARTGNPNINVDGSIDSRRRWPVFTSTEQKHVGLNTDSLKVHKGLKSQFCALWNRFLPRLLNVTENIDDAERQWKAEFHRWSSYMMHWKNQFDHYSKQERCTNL

Cholinesterase, sequence (P81908 whole entry): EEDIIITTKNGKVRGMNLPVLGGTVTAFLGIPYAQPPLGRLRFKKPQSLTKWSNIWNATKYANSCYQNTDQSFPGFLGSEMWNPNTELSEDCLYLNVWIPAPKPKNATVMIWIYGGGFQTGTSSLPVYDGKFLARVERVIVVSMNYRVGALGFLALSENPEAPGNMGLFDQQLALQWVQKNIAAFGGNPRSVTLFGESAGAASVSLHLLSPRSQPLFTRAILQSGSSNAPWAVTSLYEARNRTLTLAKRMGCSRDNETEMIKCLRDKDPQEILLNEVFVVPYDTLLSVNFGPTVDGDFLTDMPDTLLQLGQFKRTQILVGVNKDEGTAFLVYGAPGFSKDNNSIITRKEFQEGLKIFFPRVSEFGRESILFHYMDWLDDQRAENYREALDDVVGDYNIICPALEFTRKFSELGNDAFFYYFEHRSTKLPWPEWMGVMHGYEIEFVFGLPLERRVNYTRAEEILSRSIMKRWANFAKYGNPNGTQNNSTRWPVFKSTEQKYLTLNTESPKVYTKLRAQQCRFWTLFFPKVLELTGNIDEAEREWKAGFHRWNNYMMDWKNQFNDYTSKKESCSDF

SMILES: COc1cc2c(Nc3ccc(O)cc3)c([N+](=O)[O-])cnc2cc1OCCCN(C)Cc1ccccc1
- IC50 (Cholinesterase): 17.4 µM
- IC50 (Acetylcholinesterase): 740 nM

SMILES: COc1cc2c(Nc3ccccc3)c([N+](=O)[O-])cnc2cc1OCCCN(C)Cc1ccccc1
- IC50 (Cholinesterase): 10.1 µM
- IC50 (Acetylcholinesterase): 650 nM

SMILES: COc1cc2c(Nc3cccc(C)c3)c([N+](=O)[O-])cnc2cc1OCCCN(C)Cc1ccccc1
- IC50 (Cholinesterase): 2.78 µM
- IC50 (Acetylcholinesterase): 1860 nM

SMILES: COc1ccc(Nc2c([N+](=O)[O-])cnc3cc(OCCCN(C)Cc4ccccc4)c(OC)cc23)cc1
- IC50 (Cholinesterase): 50.4 µM
- IC50 (Acetylcholinesterase): 10900 nM

SMILES: COc1ccccc1Nc1c([N+](=O)[O-])cnc2cc(OCCCN(C)Cc3ccccc3)c(OC)cc12
- IC50 (Cholinesterase): 8.67 µM
- IC50 (Acetylcholinesterase): 7900 nM

SMILES: COc1cc2c(Nc3ccc(Cl)cc3)c([N+](=O)[O-])cnc2cc1OCCC[n+]1ccccc1
- IC50 (Cholinesterase): 14.2 µM
- IC50 (Acetylcholinesterase): 920 nM

SMILES: COc1cc2c(Nc3ccccc3C)c([N+](=O)[O-])cnc2cc1OCCCN(C)Cc1ccccc1
- IC50 (Cholinesterase): 29.7 µM
- IC50 (Acetylcholinesterase): 10100 nM

SMILES: COc1cc2c(Nc3cccc(O)c3)c([N+](=O)[O-])cnc2cc1OCCCN(C)Cc1ccccc1
- IC50 (Cholinesterase): 10.8 µM
- IC50 (Acetylcholinesterase): 710 nM

SMILES: COc1cc2c(Nc3ccc(C)cc3)c([N+](=O)[O-])cnc2cc1OCCCN(C)Cc1ccccc1
- IC50 (Cholinesterase): 73.6 µM
- IC50 (Acetylcholinesterase): 11800 nM

SMILES: COc1cc2c(Nc3ccc(Cl)cc3)c([N+](=O)[O-])cnc2cc1OCCCN(C)Cc1ccccc1
- IC50 (Cholinesterase): 17.4 µM
- IC50 (Acetylcholinesterase): 1880 nM

SMILES: COc1cc2c(Nc3cccc(C(F)(F)F)c3)c([N+](=O)[O-])cnc2cc1OCCCN(C)Cc1ccccc1
- IC50 (Cholinesterase): 55.4 µM
- IC50 (Acetylcholinesterase): 7780 nM

SMILES: COc1cc2c(Nc3cccc(Cl)c3)c([N+](=O)[O-])cnc2cc1OCCCN(C)Cc1ccccc1
- IC50 (Cholinesterase): 15.2 µM
- IC50 (Acetylcholinesterase): 830 nM

SMILES: COc1cccc(Nc2c([N+](=O)[O-])cnc3cc(OCCCN(C)Cc4ccccc4)c(OC)cc23)c1
- IC50 (Cholinesterase): 9.19 µM
- IC50 (Acetylcholinesterase): 1720 nM

SMILES: COc1cc2c(Nc3ccccc3Cl)c([N+](=O)[O-])cnc2cc1OCCCN(C)Cc1ccccc1
- IC50 (Cholinesterase): 2.65 µM
- IC50 (Acetylcholinesterase): 860 nM

SMILES: COc1cc2c(Nc3ccc(Cl)cc3Cl)c([N+](=O)[O-])cnc2cc1OCCCN(C)Cc1ccccc1
- IC50 (Cholinesterase): 58.7 µM
- IC50 (Acetylcholinesterase): 1850 nM

Reference: ChEMBL document CHEMBL4392849, “Design, synthesis, evaluation and molecular modeling study of 4-N-phenylaminoquinolines for Alzheimer disease treatment” (Bioorg Med Chem Lett, 2019)
